Reference: ChEMBL document CHEMBL4229344 (Eur J Med Chem, 2018)
Activity calls are given as the source filed them. The rule behind the calls is not given here.

Assays:
[1] = target: Calcium/calmodulin-dependent protein kinase type IV (Homo sapiens) (UniProt Q16566); test: Binding affinity to wild-type human partial length CAMK4 (A22 to A322 residues) expressed in bacterial expression system assessed as residual binding level at 1 uM by Kinomescan method relative to control
[2] = test system: Epidermal growth factor receptor (Homo sapiens), P00533 [L861Q]; test: Binding affinity to human partial length EGFR L861Q mutant (R669 to V1011 residues) expressed in bacterial expression system assessed as residual binding level at 1 uM by Kinomescan method relative to control
How it was run: (§1)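 Kinome-wide single-concentration binding screen (KINOMEscan) at 1 μM against a panel of 468 purified kinases and mutants. Read-out is relative binding of each kinase compared with control. Selectivity across the panel was summarised as an S(10) score.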

[3] = target: TRAF2 and NCK-interacting protein kinase (Homo sapiens) (UniProt Q9UKE5); test: Binding affinity to wild-type human partial length TNIK (D4 to K311 residues) expressed in bacterial expression system assessed as residual binding level at 1 uM by Kinomescan method relative to control
Chain of TRAF2 and NCK-interacting protein kinase (Homo sapiens) (Q9UKE5 whole entry, looked up, the tested form may be a part): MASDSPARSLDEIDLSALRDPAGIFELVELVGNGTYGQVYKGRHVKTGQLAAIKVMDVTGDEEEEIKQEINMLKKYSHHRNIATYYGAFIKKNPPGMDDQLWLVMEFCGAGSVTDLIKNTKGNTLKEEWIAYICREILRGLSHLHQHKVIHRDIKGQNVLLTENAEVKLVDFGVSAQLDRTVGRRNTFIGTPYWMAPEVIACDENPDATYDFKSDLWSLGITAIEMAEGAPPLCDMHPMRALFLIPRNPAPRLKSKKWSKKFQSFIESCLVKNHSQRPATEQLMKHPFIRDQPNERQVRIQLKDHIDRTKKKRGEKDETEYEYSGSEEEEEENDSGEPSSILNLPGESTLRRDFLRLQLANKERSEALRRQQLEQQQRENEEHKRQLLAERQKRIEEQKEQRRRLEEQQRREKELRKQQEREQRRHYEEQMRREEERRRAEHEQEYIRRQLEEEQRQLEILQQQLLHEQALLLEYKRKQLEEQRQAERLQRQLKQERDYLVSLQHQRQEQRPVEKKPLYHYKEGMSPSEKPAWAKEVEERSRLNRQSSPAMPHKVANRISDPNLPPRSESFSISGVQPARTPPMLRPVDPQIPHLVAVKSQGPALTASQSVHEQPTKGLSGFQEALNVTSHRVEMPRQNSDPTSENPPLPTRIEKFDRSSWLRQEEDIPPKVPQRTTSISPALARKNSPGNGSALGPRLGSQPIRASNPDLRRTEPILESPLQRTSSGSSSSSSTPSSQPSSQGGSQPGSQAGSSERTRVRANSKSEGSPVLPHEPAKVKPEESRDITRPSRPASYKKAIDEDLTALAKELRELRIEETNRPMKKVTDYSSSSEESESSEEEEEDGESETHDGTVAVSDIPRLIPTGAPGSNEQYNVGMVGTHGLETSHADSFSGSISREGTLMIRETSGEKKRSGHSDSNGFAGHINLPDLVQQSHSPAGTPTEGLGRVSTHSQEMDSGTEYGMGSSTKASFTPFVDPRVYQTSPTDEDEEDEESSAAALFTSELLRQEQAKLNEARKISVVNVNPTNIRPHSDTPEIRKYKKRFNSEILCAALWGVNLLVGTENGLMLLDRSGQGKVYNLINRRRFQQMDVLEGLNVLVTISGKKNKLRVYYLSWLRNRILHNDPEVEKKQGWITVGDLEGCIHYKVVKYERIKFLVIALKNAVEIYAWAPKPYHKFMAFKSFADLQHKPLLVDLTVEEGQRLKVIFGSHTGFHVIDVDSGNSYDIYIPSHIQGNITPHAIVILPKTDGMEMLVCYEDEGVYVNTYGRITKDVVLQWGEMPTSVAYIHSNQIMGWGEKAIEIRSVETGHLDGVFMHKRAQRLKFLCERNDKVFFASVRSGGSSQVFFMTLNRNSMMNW
How it was run: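 KINOMEscan competition binding against a panel of 468 purified kinases/mutants, compound tested at 1 μM; readout is relative binding activity versus control.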

[4] = target: Myosin light chain kinase family member 4 (Homo sapiens) (UniProt Q86YV6); test: Binding affinity to wild-type human partial length MYLK4 (V79 to S380 residues) expressed in bacterial expression system assessed as residual binding level at 1 uM by Kinomescan method relative to control
[5] = Apparent clearance in Sprague-Dawley rat at 10 mg/kg, po; format: ADME, organism-based; conditions: in vivo, read-out: CL(app) (converted)
[6] = test system: Tyrosine-protein kinase ABL1 (Homo sapiens), P00519 [Q252H]; test: Binding affinity to human phosphorylated ABL1 Q252H mutant expressed in mammalian expression system assessed as residual binding level at 1 uM by Kinomescan method relative to control
How it was run: (§2)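 Single-concentration (1 μM) competition-binding screen run by KINOMEscan against a panel of 468 purified kinases and mutants. The read-out is the relative binding activity of the test compound to each kinase.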

[7] = target: Receptor-type tyrosine-protein kinase FLT3 (Homo sapiens) (UniProt P36888); test: Binding affinity to wild-type human partial length autoinhibited FLT3 (H564 to Y969 residues) expressed in mammalian expression system assessed as residual binding level at 1 uM by Kinomescan method relative to control
Chain of Receptor-type tyrosine-protein kinase FLT3 (Homo sapiens) (P36888 whole entry, the tested form may be a part): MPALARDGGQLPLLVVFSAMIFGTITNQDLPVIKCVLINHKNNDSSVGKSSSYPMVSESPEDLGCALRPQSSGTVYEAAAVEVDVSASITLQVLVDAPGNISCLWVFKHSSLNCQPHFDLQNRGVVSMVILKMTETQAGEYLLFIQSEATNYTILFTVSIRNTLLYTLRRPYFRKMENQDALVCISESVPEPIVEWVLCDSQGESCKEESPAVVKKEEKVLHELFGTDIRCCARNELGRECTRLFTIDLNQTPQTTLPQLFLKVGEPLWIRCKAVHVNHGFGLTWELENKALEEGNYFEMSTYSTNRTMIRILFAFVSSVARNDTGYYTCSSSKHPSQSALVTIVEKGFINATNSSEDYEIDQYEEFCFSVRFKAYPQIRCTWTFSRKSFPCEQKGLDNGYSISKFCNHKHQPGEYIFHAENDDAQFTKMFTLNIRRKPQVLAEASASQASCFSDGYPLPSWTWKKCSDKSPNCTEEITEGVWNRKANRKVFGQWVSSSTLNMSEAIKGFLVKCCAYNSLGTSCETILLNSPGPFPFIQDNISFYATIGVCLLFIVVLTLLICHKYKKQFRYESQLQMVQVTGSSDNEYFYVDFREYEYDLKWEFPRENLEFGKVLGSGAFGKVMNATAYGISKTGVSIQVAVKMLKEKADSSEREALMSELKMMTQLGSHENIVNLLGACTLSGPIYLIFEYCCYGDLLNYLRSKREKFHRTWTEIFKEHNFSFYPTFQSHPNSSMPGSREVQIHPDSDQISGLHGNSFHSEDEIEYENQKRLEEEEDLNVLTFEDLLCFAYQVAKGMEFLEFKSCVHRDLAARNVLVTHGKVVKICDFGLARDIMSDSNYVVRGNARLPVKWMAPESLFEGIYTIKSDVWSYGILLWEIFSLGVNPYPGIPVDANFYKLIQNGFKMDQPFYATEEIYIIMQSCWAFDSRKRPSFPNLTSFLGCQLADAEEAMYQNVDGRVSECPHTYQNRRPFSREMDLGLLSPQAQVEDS

[8] = test system: Platelet-derived growth factor receptor alpha (Homo sapiens), P16234 [T674I]; test: Inhibition of TEL-fused PDGFRalpha T674I mutant (unknown origin) expressed in mouse BA/F3 cells assessed as growth inhibition after 72 hrs by CellTiter-Glo or CCK-8 assay; format: cell-based
Chain of Platelet-derived growth factor receptor alpha (Homo sapiens), P16234 [T674I] (P16234 whole entry T674I, the tested form may be a part): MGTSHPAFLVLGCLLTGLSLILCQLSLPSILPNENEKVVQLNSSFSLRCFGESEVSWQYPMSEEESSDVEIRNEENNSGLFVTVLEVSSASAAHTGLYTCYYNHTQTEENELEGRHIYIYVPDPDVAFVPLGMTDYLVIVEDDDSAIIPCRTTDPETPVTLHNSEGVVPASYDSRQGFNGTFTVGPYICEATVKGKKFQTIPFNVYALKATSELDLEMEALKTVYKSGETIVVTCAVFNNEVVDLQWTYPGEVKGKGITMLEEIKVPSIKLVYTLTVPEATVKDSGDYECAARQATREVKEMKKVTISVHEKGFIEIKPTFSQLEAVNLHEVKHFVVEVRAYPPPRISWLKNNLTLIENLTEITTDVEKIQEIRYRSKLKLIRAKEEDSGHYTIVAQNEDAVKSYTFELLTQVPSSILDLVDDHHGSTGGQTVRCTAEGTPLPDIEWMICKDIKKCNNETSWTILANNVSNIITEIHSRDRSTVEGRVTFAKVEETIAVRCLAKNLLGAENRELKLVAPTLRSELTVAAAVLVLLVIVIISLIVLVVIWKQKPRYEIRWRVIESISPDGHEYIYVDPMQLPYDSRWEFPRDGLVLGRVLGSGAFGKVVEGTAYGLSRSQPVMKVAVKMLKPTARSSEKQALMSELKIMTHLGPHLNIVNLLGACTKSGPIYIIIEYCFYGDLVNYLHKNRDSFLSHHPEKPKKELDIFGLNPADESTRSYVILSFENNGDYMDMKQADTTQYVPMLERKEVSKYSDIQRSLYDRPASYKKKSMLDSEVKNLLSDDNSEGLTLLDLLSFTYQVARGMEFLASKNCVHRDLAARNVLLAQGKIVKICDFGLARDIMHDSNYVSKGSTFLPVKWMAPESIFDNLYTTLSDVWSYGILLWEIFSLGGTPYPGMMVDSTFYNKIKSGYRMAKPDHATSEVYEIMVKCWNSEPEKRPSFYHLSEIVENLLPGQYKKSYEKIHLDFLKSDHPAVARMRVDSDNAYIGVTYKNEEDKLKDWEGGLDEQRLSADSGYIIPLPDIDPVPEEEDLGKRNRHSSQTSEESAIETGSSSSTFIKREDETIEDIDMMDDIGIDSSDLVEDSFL

[9] = target: Serine/threonine-protein kinase ULK1 (Homo sapiens) (UniProt O75385); test: Binding affinity to wild-type human partial length ULK1 (M1 to T309 residues) expressed in mammalian expression system assessed as residual binding level at 1 uM by Kinomescan method relative to control
[10] = target: Calcium/calmodulin-dependent protein kinase kinase 1 (Homo sapiens) (UniProt Q8N5S9); test: Binding affinity to wild-type human partial length CAMKK1 (R65 to E414 residues) expressed in bacterial expression system assessed as residual binding level at 1 uM by Kinomescan method relative to control
Chain of Calcium/calmodulin-dependent protein kinase kinase 1 (Homo sapiens) (Q8N5S9 whole entry, looked up, the tested form may be a part): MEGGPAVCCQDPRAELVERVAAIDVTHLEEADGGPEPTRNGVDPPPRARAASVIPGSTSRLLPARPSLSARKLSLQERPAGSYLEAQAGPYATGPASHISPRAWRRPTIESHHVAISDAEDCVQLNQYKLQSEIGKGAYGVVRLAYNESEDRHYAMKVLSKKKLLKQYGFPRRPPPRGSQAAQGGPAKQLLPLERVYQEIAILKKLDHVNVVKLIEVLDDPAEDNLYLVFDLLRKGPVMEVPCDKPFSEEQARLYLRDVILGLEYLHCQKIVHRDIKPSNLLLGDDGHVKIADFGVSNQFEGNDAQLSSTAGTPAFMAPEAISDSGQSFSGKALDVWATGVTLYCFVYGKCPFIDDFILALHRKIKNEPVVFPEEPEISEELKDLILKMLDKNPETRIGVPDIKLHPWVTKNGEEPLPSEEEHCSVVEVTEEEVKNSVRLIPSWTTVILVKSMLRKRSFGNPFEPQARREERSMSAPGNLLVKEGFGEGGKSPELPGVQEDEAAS
How it was run: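 Kinome-wide competition binding screen against a panel of 468 purified kinases/mutants, with the test compound at a single concentration of 1 μM. Read-out is the relative binding activity of each kinase in the presence of compound.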

[11] = test system: Tyrosine-protein kinase ABL1 (Homo sapiens), P00519 [H396P]; test: Binding affinity to human phosphorylated ABL1 H396P mutant (S229 to K512 residues) expressed in mammalian expression system assessed as residual binding level at 1 uM by Kinomescan method relative to control; how it was run: as §2
[12] = target: Bone morphogenetic protein receptor type-2 (Homo sapiens) (UniProt Q13873); test: Binding affinity to wild-type human partial length BMPR2 (R179 to Q526 residues) expressed in mammalian expression system assessed as residual binding level at 1 uM by Kinomescan method relative to control
How it was run: (§3)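 Single-concentration KINOMEscan (DiscoverX) binding screen at 1 μM against a panel of 468 purified kinases and mutants. The read-out is binding relative to control.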

[13] = test system: NCI-H1703; test: Cell cycle arrest in human NCI-H1703 cells assessed as accumulation at G0/G1 phase at 0.3 to 10 uM after 72 hrs in presence of PDGF-AA by propidium iodide/RNase staining-based flow cytometric analysis; format: functional
How it was run: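 Cells treated with compound or DMSO for the stated periods, fixed overnight in 70% cold ethanol at −20 °C, stained with PI/RNase buffer, then analysed by flow cytometry for cell-cycle distribution. For NCI-H1703 stimulation, PDGF AA was used at 100 ng/mL.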

[14] = test system: EOL1; test: Antitumor activity against human EOL-1 cells xenografted in nu/nu mouse assessed as induction of apoptosis at 25 to 100 mg/kg/day, ip by DAB staining-based TUNEL assay; format: functional, organism-based
How it was run: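 Female nu/nu mice (6 weeks) given subcutaneous right-flank injection of 5 million EOL-1 cells in PBS/Matrigel 1:1. At 200–400 mm3 tumors, randomized to groups of 6 and dosed daily i.p. for 14 days at 25, 50 or 100 mg/kg/d in 0.5% methylcellulose/0.4% Tween80. Tumor volume = W²×L/2, measured daily.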

[15] = target: Insulin receptor (Homo sapiens) (UniProt P06213); test: Binding affinity to wild-type human partial length INSR (P997 to E1318 residues) expressed in mammalian expression system assessed as residual binding level at 1 uM by Kinomescan method relative to control
[16] = test system: Fibroblast growth factor receptor 3 (Homo sapiens), P22607 [G697C]; test: Binding affinity to human partial length FGFR3 G697C mutant (R442 to S771 residues) expressed in bacterial expression system assessed as residual binding level at 1 uM by Kinomescan method relative to control; how it was run: as §1
Chain of Fibroblast growth factor receptor 3 (Homo sapiens), P22607 [G697C] (P22607 whole entry G697C, the tested form may be a part): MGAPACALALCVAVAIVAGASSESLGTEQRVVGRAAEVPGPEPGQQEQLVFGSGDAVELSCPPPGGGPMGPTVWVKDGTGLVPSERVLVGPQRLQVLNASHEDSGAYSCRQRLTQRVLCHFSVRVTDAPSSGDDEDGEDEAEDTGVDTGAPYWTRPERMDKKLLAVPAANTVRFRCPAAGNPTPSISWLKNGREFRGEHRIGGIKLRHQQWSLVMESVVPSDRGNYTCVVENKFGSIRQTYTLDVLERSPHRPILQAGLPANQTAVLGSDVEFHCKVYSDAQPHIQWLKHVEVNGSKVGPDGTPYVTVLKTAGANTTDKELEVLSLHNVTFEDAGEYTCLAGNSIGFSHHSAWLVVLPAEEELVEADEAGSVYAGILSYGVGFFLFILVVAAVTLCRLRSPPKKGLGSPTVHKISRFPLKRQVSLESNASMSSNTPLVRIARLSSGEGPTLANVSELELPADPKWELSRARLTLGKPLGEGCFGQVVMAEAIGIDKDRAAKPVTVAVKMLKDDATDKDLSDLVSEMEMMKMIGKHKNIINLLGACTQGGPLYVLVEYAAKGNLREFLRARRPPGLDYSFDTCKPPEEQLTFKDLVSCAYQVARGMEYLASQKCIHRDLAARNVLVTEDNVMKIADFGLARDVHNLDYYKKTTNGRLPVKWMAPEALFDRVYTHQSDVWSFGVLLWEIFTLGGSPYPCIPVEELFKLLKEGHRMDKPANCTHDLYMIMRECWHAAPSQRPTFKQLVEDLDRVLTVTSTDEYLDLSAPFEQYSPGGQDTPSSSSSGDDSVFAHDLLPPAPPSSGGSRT

[17] = target: Non-receptor tyrosine-protein kinase TYK2 (Homo sapiens) (UniProt P29597); test: Binding affinity to wild-type human partial length TYK2 JH2 pseudokinase domain (G556 to D888 residues) expressed in mammalian expression system assessed as residual binding level at 1 uM by Kinomescan method relative to control
[18] = test system: Tyrosine-protein kinase ABL1 (Homo sapiens), P00519 [H396P]; test: Binding affinity to human non-phosphorylated ABL1 H396P mutant (S229 to K512 residues) expressed in mammalian expression system assessed as residual binding level at 1 uM by Kinomescan method relative to control; how it was run: as §1
[19] = target: Tyrosine-protein kinase Fer (Homo sapiens) (UniProt P16591); test: Binding affinity to wild-type human partial length FER (S542 to T822 residues) expressed in bacterial expression system assessed as residual binding level at 1 uM by Kinomescan method relative to control
[20] = target: RAC-beta serine/threonine-protein kinase (Homo sapiens) (UniProt P31751); test: Binding affinity to wild-type human partial length AKT2 expressed in bacterial expression system assessed as residual binding level at 1 uM by Kinomescan method relative to control; how it was run: as §3

Cc1ccc(NC(=O)c2ccc(CN(CCN(C)C)C(=O)c3cccnc3)cc2)cc1Nc1nccc(-c2cccnc2)n1
Activity [1]: 98% | Activity [2]: 99% | Activity [3]: 83% | Activity [4]: 76% | CL/F [5]: 1450 mL/min/kg | Activity [6]: 100% | Activity [7]: 100% | GI50 [8]: > 10 µM | Activity [9]: 100% | Activity [10]: 92% | Activity [11]: 97% | Activity [12]: 100% | Activity [13]: Active | Activity [14]: Active | Activity [15]: 100% | Activity [16]: 100% | Activity [17]: 91% | Activity [18]: 69% | Activity [19]: 100% | Activity [20]: 100%
